Several values for one entry are separate records, joined by “and”; a condition that tells them apart may be missing. Equal entries are not always repeated.
How the values were obtained:
Mus musculus [1] = test: Percent increase in life span was measured in mice intracerebrally implanted leukemia L1210 at 140-30 mg/kg administered intraperitoneally on day 1 only; Toxic; type: functional, organism-based
In short: (§1)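 Mice implanted intracerebrally with an inoculum of 10⁵ L1210 leukemia cells. Compound given intraperitoneally on day 1 only. Read-outs were median day of death, % increase in life span calculated for animals dying, and 45-day survivors over total mice. Tests were run by an external cancer screening group.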

Mus musculus [2] = test: Percent increase in life span was measured in mice intracerebrally implanted leukemia L1210 at 15 mg/kg administered intraperitoneally on day 1 only.; type: functional; conditions: L1210, ip, 24 h, route intraperitoneal; in short: as §1
Mus musculus [3] = test: Percent increase in life span was measured in mice intracerebrally implanted leukemia L1210 at 25 mg/kg administered intraperitoneally on day 1 only.; type: functional; conditions: L1210, ip, 24 h, route intraperitoneal; in short: as §1
Mus musculus [4] = test: Percent increase in life span was measured in mice intracerebrally implanted leukemia L1210 at 30 mg/kg administered intraperitoneally on day 1 only.; type: functional; conditions: L1210, ip, 24 h, route intraperitoneal; in short: as §1
Mus musculus [5] = test: Percent increase in life span was measured in mice intracerebrally implanted leukemia L1210 at 35 mg/kg administered intraperitoneally on day 1 only.; type: functional; conditions: L1210, ip, 24 h, route intraperitoneal; in short: as §1
Mus musculus [6] = test: Activity against TLX-5 lymphoma in mice Percent increase in survival time at 100 mg/kg,; type: functional
Mus musculus [7] = test: Activity against TLX-5 lymphoma in mice Percent increase in survival time at 20 mg/kg,; type: functional
Mus musculus [8] = test: Activity against TLX-5 lymphoma in mice Percent increase in survival time at 40 mg/kg,; type: functional
Mus musculus [9] = test: Activity against TLX-5 lymphoma in mice Percent increase in survival time at 5 mg/kg,; type: functional
Mus musculus [10] = test: Activity against TLX-5 lymphoma in mice Percent increase in survival time at 80 mg/kg,; type: functional
Mus musculus [11] = test: Percent increase in life span was measured in mice intracerebrally implanted leukemia L1210 at 10 mg/kg administered intraperitoneally on day 1 only.; type: functional; conditions: L1210, ip, 24 h, route intraperitoneal; in short: as §1
Mus musculus [12] = test: Median day of death was measured in mice intracerebrally implanted leukemia L1210 at 25 mg/kg administered intraperitoneally on day 1.; type: functional; conditions: route intraperitoneal; in short: as §1
Mus musculus [13] = test: Median day of death was measured in mice intracerebrally implanted leukemia L1210 at 30 mg/kg administered intraperitoneally on day 1.; type: functional; conditions: route intraperitoneal; in short: as §1
Mus musculus [14] = test: Median day of death was measured in mice intracerebrally implanted leukemia L1210 at 35 mg/kg administered intraperitoneally on day 1.; type: functional; conditions: route intraperitoneal; in short: as §1
Mus musculus [15] = test: Median day of death was measured in mice intracerebrally implanted leukemia L1210 at 10 mg/kg administered intraperitoneally on day 1.; type: functional; conditions: route intraperitoneal; in short: as §1
Mus musculus [16] = test: Activity against TLX-5 lymphoma in mice Percent increase in survival time at 10 mg/kg,; type: functional
Mus musculus [17] = test: Median day of death was measured in mice intracerebrally implanted leukemia L1210 at 15 mg/kg administered intraperitoneally on day 1.; type: functional; conditions: route intraperitoneal; in short: as §1
Mus musculus [18] = test: Percent increase in life span was measured in mice intracerebrally implanted leukemia L1210 at 40 mg/kg administered intraperitoneally on day 1 only.; type: functional; conditions: L1210, ip, 24 h, route intraperitoneal; in short: as §1
Mus musculus [19] = test: Percent increase in life span was measured in mice intracerebrally implanted leukemia L1210 at 50 mg/kg administered intraperitoneally on day 1 only.; type: functional; conditions: L1210, ip, 24 h, route intraperitoneal; in short: as §1
Mus musculus [20] = test: Percent increase in life span was measured in mice intracerebrally implanted leukemia L1210 at 60 mg/kg administered intraperitoneally on day 1 only.; type: functional; conditions: route intraperitoneal; in short: as §1
Mus musculus [21] = test: (§2) Percent increase in life span was measured in mice intracerebrally implanted leukemia L1210 at 80 mg/kg administered intraperitoneally on day 1 only.; type: functional; conditions: L1210, ip, 24 h, route intraperitoneal; in short: as §1
Mus musculus [22] = test: as §2; type: functional; conditions: L1210, ip, 24 h, route intraperitoneal; in short: as §1; remark: listed apart in the source
Mus musculus [23] = test: Median day of death was measured in mice intracerebrally implanted leukemia L1210 at 40 mg/kg administered intraperitoneally on day 1.; type: functional; conditions: route intraperitoneal; in short: as §1
Mus musculus [24] = test: Median day of death was measured in mice intracerebrally implanted leukemia L1210 at 60 mg/kg administered intraperitoneally on day 1.; type: functional; conditions: route intraperitoneal; in short: as §1
Mus musculus [25] = test: Median day of death was measured in mice intracerebrally implanted leukemia L1210 at 80 mg/kg administered intraperitoneally on day 1.; type: functional; conditions: route intraperitoneal; in short: as §1
Mus musculus [26] = test: survivors / total number of mice intracerebrally implanted leukemia L1210 at 30 mg/kg administered intraperitoneally on day 1 only. 4-5 day; 1/9; type: functional; conditions: route intraperitoneal; in short: as §1
Mus musculus [27] = test: survivors / total number of mice intracerebrally implanted leukemia L1210 at 30 mg/kg administered intraperitoneally on day 1 only. 4-5 day; 8/10; type: functional; conditions: route intraperitoneal; in short: as §1
Mus musculus [28] = test: survivors / total number of mice intracerebrally implanted leukemia L1210 at 40 mg/kg administered intraperitoneally on day 1 only. 4-5 day; 8/9; type: functional; conditions: route intraperitoneal; in short: as §1
Mus musculus [29] = test: survivors / total number of mice intracerebrally implanted leukemia L1210 at 40 mg/kg administered intraperitoneally on day 1 only. 4-5 day; 10/10; type: functional; conditions: route intraperitoneal; in short: as §1
Mus musculus [30] = test: survivors / total number of mice intracerebrally implanted leukemia L1210 at 50 mg/kg administered intraperitoneally on day 1 only. 4-5 day; 8/9; type: functional; conditions: route intraperitoneal; in short: as §1
Mus musculus [31] = test: survivors / total number of mice intracerebrally implanted leukemia L1210 at 50 mg/kg administered intraperitoneally on day 1 only. 4-5 day; 8/10; type: functional; conditions: route intraperitoneal; in short: as §1
Mus musculus [32] = test: survivors / total number of mice intracerebrally implanted leukemia L1210 at 60 mg/kg administered intraperitoneally on day 1 only. 4-5 day; 9/10; type: functional; conditions: route intraperitoneal; in short: as §1
Mus musculus [33] = test: survivors / total number of mice intracerebrally implanted leukemia L1210 at 60 mg/kg administered intraperitoneally on day 1 only. 4-5 day; 8/10; type: functional; conditions: route intraperitoneal; in short: as §1
Mus musculus [34] = test: survivors / total number of mice intracerebrally implanted leukemia L1210 at 80 mg/kg administered intraperitoneally on day 1 only. 4-5 day; 3/8; type: functional; conditions: route intraperitoneal; in short: as §1

Structure (SMILES): O=NN(CCCl)C(=O)NC1C(F)(F)C(F)(F)C(F)(F)C(F)(F)C1(F)F
- ILS (Mus musculus [1]): Toxic
- ILS at 15 mg/kg (Mus musculus [2]): 0%
- ILS at 25 mg/kg (Mus musculus [3]): 0%
- ILS at 30 mg/kg (Mus musculus [4]): 0%
- ILS at 35 mg/kg (Mus musculus [5]): -13%
- Increase (Mus musculus [6]): -57.5%
- Increase (Mus musculus [7]): -2.2%
- Increase (Mus musculus [8]): 11.6%
- Increase (Mus musculus [9]): 4.2%
- Increase (Mus musculus [10]): -38.3%
- ILS at 10 mg/kg (Mus musculus [11]): 0%
- Median day of death (Mus musculus [12]): 8
- Median day of death (Mus musculus [13]): 8
- Median day of death (Mus musculus [14]): 7
- Median day of death (Mus musculus [15]): 8
- Increase (Mus musculus [16]): 6.3%
- Median day of death (Mus musculus [17]): 8

Structure (SMILES): O=NN(CCCl)C(=O)NC1CCCCC1 [LOMUSTINE]
- ILS at 40 mg/kg (Mus musculus [18]): 257%
- ILS at 50 mg/kg (Mus musculus [19]): 350%
- ILS (Mus musculus [20]): 278% and 185%
- ILS at 80 mg/kg (Mus musculus [21]): 135%
- ILS at 80 mg/kg (Mus musculus [22]): 42%
- Increase (Mus musculus [6]): -36.2%
- Increase (Mus musculus [7]): 95.9%
- Increase (Mus musculus [8]): 189.3%
- Increase (Mus musculus [9]): 21.2%
- Increase (Mus musculus [10]): -25.6%
- Median day of death (Mus musculus [13]; 30 mg/kg): 37.5 and 15
- Median day of death (Mus musculus [23]): 25
- Median day of death (Mus musculus [24]): 26.5 and 20
- Median day of death (Mus musculus [25]): 16.5 and 10
- No. of survivors (Mus musculus [26]): 1
- No. of survivors (Mus musculus [27]): 8
- No. of survivors (Mus musculus [28]): 8
- No. of survivors (Mus musculus [29]): 10
- No. of survivors (Mus musculus [30]): 8
- No. of survivors (Mus musculus [31]): 8
- No. of survivors (Mus musculus [32]): 9
- No. of survivors (Mus musculus [33]): 8
- No. of survivors (Mus musculus [34]): 3
- Increase (Mus musculus [16]): 53.1%
